58 compounds from PubChem BioAssay AID588575 (Sanford-Burnham Center for Chemical Genomics, 2011) can be followed below.

What is called IC50 is the midpoint of a concentration-inhibition curve.

The source made the active and inactive calls.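 Rule for the calls: active = IC50 at or below 20 µM; inactive = the rest.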

Chain of Bcl-2-like protein 10 (Homo sapiens) (Q9HD36 whole entry, looked up): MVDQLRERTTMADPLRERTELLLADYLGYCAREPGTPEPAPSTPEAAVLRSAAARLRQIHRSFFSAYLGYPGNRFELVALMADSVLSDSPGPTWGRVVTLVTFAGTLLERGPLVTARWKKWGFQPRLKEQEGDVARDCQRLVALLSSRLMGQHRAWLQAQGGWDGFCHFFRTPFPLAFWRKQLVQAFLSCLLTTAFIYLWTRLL

The target in this test is Bcl-2-like protein 10 (Homo sapiens) (UniProt Q9HD36). Put plainly: Bcl-B inhibitors displacing Bim peptide, SAR follow-up, biochemical, fluorescence polarization, GST-Bcl-B, FITC-Bim (AID 588575). In short, it runs like this:
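material = recombinant GST-Bcl-B protein without C-terminal transmembrane region | probe or stimulus = FITC-Bim peptide probe | compound dosing = 10 concentrations, 2-fold steps | schedule = 20 min at 4 °C preincubation, 10 min probe step at room temperature | detection = fluorescence polarization, excitation 485 nm, emission 530 nm | evaluation = IC50 via sigmoidal curve fitting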
A general note: Fluorescence polarisation rises when a labelled molecule tumbles more slowly, as on binding a larger partner.
Consider `COc1ccc(Cn2c(=O)c3c(n4nnnc24)-c2ccccc2CC32CCCC2)cc1`, for which the IC50 is 0.386 µM.

As to `O=c1c2ccccc2nc2n1C1(CCCCC1)Cc1ccccc1-2`, the IC50 was > 20 µM (inactive).

With `O=c1c2c(n3nnnc3n1-c1ccccc1)-c1ccccc1CC21CCCC1`, the IC50 is > 20 µM (inactive).

Turning to `COc1ccc2c(c1)-c1c(c(=O)n(Cc3ccccc3)c3nncn13)C1(CCCC1)C2`, the IC50 is > 20 µM (inactive).

Regarding `Cn1c(=O)c2c(n3cnnc13)-c1ccccc1CC21CCCC1`, the IC50 was > 20 µM (inactive).

As for `O=c1c2cnc3nc(-c4ccccc4)nn3c2ccn1CCc1cnc[nH]1`, the IC50 was > 20 µM (inactive).

In the case of `O=c1c2c(n3nnnc3n1Cc1ccccc1)-c1ccccc1CC21CCCCC1`, the IC50 is 4.15 µM.

`O=c1c2c(nc3n1CCS3)-c1ccccc1CC21CCCCC1`: the IC50 was > 20 µM (inactive).

Consider `COc1ccc2c(c1)-c1c(c(=O)n(Cc3ccc(F)cc3)c3nnnn13)C(C)(C)C2`, for which the IC50 was > 20 µM (inactive).

With `CC1(C)CC(n2c(=S)[nH]c3c(c2=O)C2(CCCC2)Cc2ccccc2-3)CCO1` (stereo not drawn), the IC50 was > 20 µM (inactive).

As to `O=c1c2c(n3nnnc3n1Cc1ccccc1)-c1cc(F)ccc1CC21CCCCC1`, the IC50 is 0.775 µM.

With `O=c1c2c(n3cnnc3n1C1CCCCC1)-c1ccccc1CC21CCCCC1`, the IC50 was > 20 µM (inactive).

Take `CC1(C)Cc2ccccc2-c2c1c(=O)n(Cc1ccccc1)c1nnnn21`: the IC50 is > 20 µM (inactive).

As for `O=c1c2cnc3ncnn3c2ccn1CCc1cnc[nH]1`, the IC50 was > 20 µM (inactive).

As for `COc1ccc2c(c1)-c1c(c(=O)n(Cc3ccccc3)c3nnnn13)C1(CCCC1)C2`, the IC50 is > 20 µM (inactive).

As to `C=C(C)Cn1c(=O)c2c(n3cnnc13)-c1ccccc1CC21CCCC1`, the IC50 was > 20 µM (inactive).

In the case of `Cc1ccc2c(c1)-c1c(c(=O)n(Cc3ccc(Cl)cc3)c3nncn13)C1(CCCCC1)C2`, the IC50 was > 20 µM (inactive).

As to `O=c1[nH]c(NCCCO)nc2c1C1(CCCCC1)Cc1ccccc1-2`, the IC50 was > 20 µM (inactive).

Take `CC1(C)Cc2ccccc2-c2nc3nn[nH]n3c(=O)c21`: the IC50 is > 20 µM (inactive).

`Cc1ccc2c(c1)-c1c(c(=O)n(Cc3ccc(Cl)cc3)c3nnnn13)C1(CCCCC1)C2`: the IC50 was > 20 µM (inactive).

Regarding `O=c1c2c(nc3[nH]ncn13)-c1ccccc1CC21CCCCC1`, the IC50 is > 20 µM (inactive).

Take `O=c1c2c(n3cnnc3n1Cc1ccccc1)-c1ccccc1CC21CCCC1`: the IC50 was 5.19 µM.

Turning to `Cn1c(NCCO)nc2c(c1=O)C1(CCCCC1)Cc1ccccc1-2`, the IC50 is > 20 µM (inactive).

Consider `Cc1ccc2c(c1)-c1c(c(=O)n(Cc3ccccc3)c3nncn13)C1(CCCCC1)C2`, for which the IC50 was 4.92 µM.

`COc1ccc2c(c1)-c1c(c(=O)n(Cc3ccccc3)c3nncn13)C(C)(C)C2`: the IC50 is > 20 µM (inactive).

For the compound `O=c1c2c(n3nnnc3n1Cc1ccccc1)-c1cc(F)ccc1CC21CCCC1`, the IC50 was > 20 µM (inactive).

Turning to `O=c1[nH]c(CN2CCCC2)nc2c1C1(CCCC1)Cc1ccccc1-2`, the IC50 was > 20 µM (inactive).

Regarding `O=c1c2c(n3nnnc3n1Cc1ccc(F)cc1)-c1ccccc1CC21CCCC1`, the 50% inhibitory concentration (IC50) is 1.56 µM.

For the compound `O=c1c2c(nc3[nH]ncn13)-c1ccccc1CC21CCCC1`, the IC50 is > 20 µM (inactive).

Turning to `O=C1CC(c2ccccc2F)c2c(n3ncnc3[nH]c2=O)N1` (stereo not drawn), the IC50 was > 20 µM (inactive).

On to `O=C1CC(c2ccc(F)cc2)CC2=C1C(c1cccc(Cl)c1)n1ncnc1N2` (stereo not drawn), for which the IC50 was > 20 µM (inactive).

In the case of `O=c1c2c(n3cnnc3n1Cc1ccc(Cl)cc1)-c1ccccc1CC21CCCC1`, the IC50 was 3.4 µM.

`Cc1ccc2c(c1)-c1c(c(=O)n(Cc3ccccc3)c3nnnn13)C(C)(C)C2`: the half-maximal inhibitory concentration (IC50) is 5.77 µM.

Turning to `COc1ccc2c(c1)-c1c(c(=O)n(Cc3ccc(Cl)cc3)c3nncn13)C(C)(C)C2`, the IC50 is > 20 µM (inactive).

As to `O=c1c2c(n3cnnc3n1Cc1ccccc1)-c1ccccc1CC21CCCCC1`, the IC50 was > 20 µM (inactive).

For `Cc1ccc2c(c1)-c1c(c(=O)n(Cc3ccccc3)c3nncn13)C(C)(C)C2`, the IC50 is > 20 µM (inactive).

Regarding `O=c1[nH]c(CN2CCOCC2)nc2c1C1(CCCC1)Cc1ccccc1-2`, the IC50 was > 20 µM (inactive).

`O=c1c2c(n3nnnc3n1Cc1ccc(Cl)cc1)-c1ccccc1CC21CCCC1`: the half-maximal inhibitory concentration (IC50) was 2.11 µM.

As to `O=c1c2c(-c3ccccc3)n3ncnc3nc2ccn1-n1cnnc1`, the IC50 was > 20 µM (inactive).

With `COc1ccc(Cn2c(=O)c3c(n4nnnc24)-c2cc(C)ccc2CC3(C)C)cc1`, the 50% inhibitory concentration (IC50) was 3.94 µM.

For the compound `CC1(C)Cc2ccccc2-c2c1c(=O)n(Cc1ccccc1)c1nncn21`, the IC50 is > 20 µM (inactive).

On to `COc1ccc2c(c1)-c1c(c(=O)n(Cc3ccc(Cl)cc3)c3nncn13)C1(CCCC1)C2`, for which the IC50 is > 20 µM (inactive).

Consider `Cc1ccc2c(c1)-c1c(c(=O)n(Cc3ccc(F)cc3)c3nnnn13)C1(CCCCC1)C2`, for which the IC50 was 8.14 µM.

With `O=c1c2c(n3nnnc3n1Cc1ccccc1)-c1ccccc1CC21CCCC1`, the half-maximal inhibitory concentration (IC50) was 3.34 µM.

In the case of `CC1CC(=O)C2=C(C1)Nc1ncnn1C2c1cccnc1` (stereo not drawn), the IC50 is > 20 µM (inactive).

As for `C=C(C)Cn1c(=O)c2c(n3nnnc13)-c1ccccc1CC21CCCC1`, the IC50 is > 20 µM (inactive).

For the compound `c1ccc(OCc2nc3c4c(ncn3n2)-c2ccccc2CC42CCCC2)cc1`, the IC50 is > 20 µM (inactive).

For the compound `Cn1c(=S)[nH]c2c(c1=O)C1(CCCCC1)Cc1ccccc1-2`, the IC50 is > 20 µM (inactive).

Consider `COc1ccc2c(c1)-c1c(c(=O)n(Cc3ccc(Cl)cc3)c3nnnn13)C1(CCCC1)C2`, for which the IC50 is > 20 µM (inactive).

In the case of `Cc1ccc2c(c1)-c1c(c(=O)n(Cc3ccccc3)c3nnnn13)C1(CCCCC1)C2`, the concentration for half-maximal inhibition (IC50) was 13.6 µM.

Consider `Cc1ccc2c(c1)-c1c(c(=O)n(Cc3ccc(F)cc3)c3nncn13)C1(CCCCC1)C2`, for which the IC50 was 0.6 µM.

Consider `O=C1CCCC2=C1C(c1cc(Br)ccc1F)n1ncnc1N2` (stereo not drawn), for which the IC50 is > 20 µM (inactive).

As to `COc1ccc2c(c1)-c1c(c(=O)n(Cc3ccc(F)cc3)c3nncn13)C(C)(C)C2`, the IC50 was > 20 µM (inactive).

As to `COc1ccc(Cn2c(=O)c3c(n4cnnc24)-c2cc(C)ccc2CC3(C)C)cc1`, the half-inhibitory concentration (IC50) was 8.29 µM.

Regarding `COc1ccc2c(c1)-c1c(c(=O)n(Cc3ccc(Cl)cc3)c3nnnn13)C(C)(C)C2`, the IC50 was > 20 µM (inactive).

Regarding `COc1ccc2c(c1)-c1c(c(=O)n(Cc3ccccc3)c3nnnn13)C(C)(C)C2`, the IC50 was 4.03 µM.

For the compound `O=c1c2c(-c3ccccc3)n3ncnc3nc2ccn1-c1ccccc1`, the IC50 was > 20 µM (inactive).

Turning to `O=c1c2ccccc2nc2n1C1(CCCC1)Cc1ccccc1-2`, the IC50 was > 20 µM (inactive).
